The list is not random: actives were taken first. Their share in the collection is about 2.6%.
SENP7 block: blocks the human protease SENP7 | Q9BQF6 | recombinant SENP7, Z-RLRGG-aminoluciferin luminescence, 40 min | inhibition, % at 5 µM | actives 1.5% (n = 330,000) | AID 434973;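 active = inhibition above about 50% at the single test dose, limit read from the data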;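 also: plate controls were DMSO with enzyme for no effect and no enzyme buffer wells for full effect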
SENP6 inh: inhibitors of human SENP6 protease | Q9GZR1 | Recombinant SENP6 catalytic domain, aminoluciferin luminescence | inhibition, % at 10 µM | actives 1.8% (n = 330,000) | AID 2599;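 active = inhibition above about 50% at the single tested dose, limit read from the data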;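 also: plate controls were DMSO wells with enzyme for no effect and DMSO wells lacking enzyme for full effect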
Platelet DG rel: platelet dense granule release activity; actives 0.22% (n = 300,000); human platelet-rich plasma, SFLLRN dense granule ATP release, luminescence; AID 1663; inhibition, %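 (compounds screened at 7.5 µM in platelet-rich plasma)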;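 active = mean replicate score, as percent of positive control, at or above 50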
SENP8 block-1: SENP8 protease inhibition; AID 2540; purified SENP8, Z-RLRGG-aminoluciferin cleavage, luminescence; inhibition, % at 10 µM; Q96LD8; actives 1.2% (n = 330,000); in the data active = inhibition above about 50%
Target sequence (Q96LD8 whole entry, looked up): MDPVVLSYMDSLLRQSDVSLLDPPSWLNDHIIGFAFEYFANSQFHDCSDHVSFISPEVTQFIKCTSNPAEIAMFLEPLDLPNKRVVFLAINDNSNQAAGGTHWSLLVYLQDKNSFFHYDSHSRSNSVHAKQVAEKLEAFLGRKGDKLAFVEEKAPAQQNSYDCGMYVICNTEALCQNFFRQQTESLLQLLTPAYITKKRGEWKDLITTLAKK
SENP1 inh: inhibitors of human SENP1 SUMO protease catalytic domain; recombinant SENP1 catalytic domain, CyPet-SUMO1-YPet FRET cleavage; inhibition, % at 10 µM; actives 0.21% (n = 360,000);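 active = inhibition at least 30% at 10 µM, raw YFP signal under a set limit, fluorescence ratio 0.5 to 1.5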;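 also: 0% = enzyme with DMSO and 100% = no enzyme wells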
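Test system: human SENP1 catalytic domain; medium: Tris pH 8 buffer plus EDTA, NaCl, BME, BSA, NP40, catalase; incubation: 50 min reaction at room temperature; technique: FRET, CFP and YFP emission; controls: no-enzyme low control and enzyme-plus-DMSO high control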
SENP8 block-2: blocks human SENP8 cleavage of Nedd8 substrate; recombinant SENP8, Nedd8 substrate fluorescence; inhibition, % at 20 µM; actives 0.64% (n = 360,000); AID 602440; in the data active = inhibition mostly above about 40%, no sharp cut-off; inactive = mostly below about 27%
SENP8 confirm: human SENP8 inhibition, confirmed. AID 488912. Recombinant SENP8, Z-RLRGG-aminoluciferin luminescence, 60 min. inhibition, % at 12.5 µM. actives 40% (n = 6,200). shares compounds with SENP7 block;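 active = mean inhibition across replicates above about 50%, limit read from the data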
SENP6 confirm: human SENP6 inhibition, confirmed; actives 58% (n = 6,200); shares compounds with SENP7 block; inhibition, % at 12.5 µM; recombinant SENP6, Z-RLRGG-aminoluciferin luminescence; AID 488915
SENP7 confirm: confirmation of human SENP7 protease inhibitors; shares compounds with SENP7 block; recombinant SENP7, Z-RLRGG-aminoluciferin luminescence, 40 min; inhibition, % at 12.5 µM; actives 69% (n = 6,200); AID 488917
Casp3 SENP sel: caspase-3 inhibition (SENP selectivity assay); shares compounds with SENP7 block; purified caspase-3, Z-DEVD-aminoluciferin luminescence, 60 min; inhibition, % at 12.5 µM; actives 60% (n = 6,200); AID 488918;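 active = mean inhibition above about 50%, limit read from the data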;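 also: plate controls were enzyme with DMSO for no effect and wells without caspase-3 for full effect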
Target sequence (P42574 28-227 limits assumed): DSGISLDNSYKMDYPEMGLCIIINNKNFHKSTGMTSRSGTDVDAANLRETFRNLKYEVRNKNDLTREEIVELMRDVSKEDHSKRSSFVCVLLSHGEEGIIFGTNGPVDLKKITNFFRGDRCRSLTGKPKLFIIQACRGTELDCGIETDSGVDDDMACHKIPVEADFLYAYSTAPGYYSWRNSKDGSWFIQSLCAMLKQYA
SENP luc ctr: counter-screen for SENP inhibitors: luminescence interference; shares compounds with SENP7 block; Pre-incubated SENP8/Z-RLRGG-aminoluciferin, luciferase luminescence interference; inhibition, % at 12.5 µM; actives 39% (n = 6,200); AID 488919;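 active = mean inhibition above about 50% when retested at one dose, limit read from the data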;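 also: plate controls were DMSO wells with completed reaction for no effect and substrate without enzyme for full effect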
An asterisk follows results filed as active; i = inactive; x = no result given.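 The calls were made as follows, unless noted: active = mean inhibition above about 50% in the one-dose retest (limit read from the data); inactive = the rest.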

SMILES	SENP7 block	SENP6 inh	Platelet DG rel	SENP8 block-1	SENP1 inh	SENP8 block-2	SENP8 confirm	SENP6 confirm	SENP7 confirm	Casp3 SENP sel	SENP luc ctr
COC(=O)Cc1ccc(NC(=O)c2cccs2)cc1	1	13	1	-20	2	7	x	x	x	x	x
CC1=C(C#N)C(=O)N(C2CCS(=O)(=O)C2)C(=O)/C1=C\c1ccc(C)o1 (stereo not given)	13	-9	25	9	x	x	x	x	x	x	x
O=C(Nc1ccccc1)Nc1ccc2snnc2c1	62*	62*	7	38	-23	-1	56*	54*	77*	39	63*
NC(=O)C1CCN(c2nc(-c3ccccc3C(F)(F)F)cs2)CC1	-4	-7	x	-4	1	4	x	x	x	x	x
Cc1cc2nc(-c3ccc[nH]c3=O)n(Cc3ccc(F)cc3)c2cc1C	-2	4	2	-8	-7	-309	x	x	x	x	x
O=c1cc(O)n(-c2ccccc2F)c(=S)[nH]1	7	-32	-4	-4	-18	7	x	x	x	x	x
O=C(c1ccccc1)n1c(=S)nc2ccccn21	90*	78*	36	70*	1	2	2	74*	93*	57*	15
Fc1ccc(-c2csc(Nc3ccccn3)n2)c(F)c1	86*	87*	2	87*	1	-3	72*	87*	99*	68*	47
COc1ccc2nc(NC(=O)c3ccccc3[N+](=O)[O-])sc2c1	-1	12	3	1	0	15	x	x	x	x	x
C/C(CC(=O)Nc1ccccn1)=N\NC(=O)C(=O)Nc1cccc(C)c1	0	8	1	-5	-5	7	x	x	x	x	x
O=C(O)c1cccc(-c2nnn(Cc3ccccc3)n2)c1	1	10	-6	-10	-1	22	x	x	x	x	x
CCOc1ccc(-c2nnc(-c3cccs3)o2)cc1	85*	48	6	73*	4	-284	38	62*	60*	72*	22
COC(=O)CCc1c(C)c(C(=O)c2cc(F)c(F)c(F)c2F)c2ccccn12	4	77*	-2	28	-62	-30	8	7	-9	-3	-3
O=C(CSc1nc2ccccc2c(=O)n1-c1ccc(F)cc1)Nc1ccc2c(c1)CCC2	-6	4	7	-2	0	9	x	x	x	x	x
Cc1cc(C)cc(N(C(=O)c2cccs2)C2C=CS(=O)(=O)C2)c1 (stereo not given)	4	-20	3	-12	1	9	x	x	x	x	x
CC(=NNC(=O)c1cccs1)c1ccc2c(c1)OCCO2	-14	-2	x	-11	-1	-49	x	x	x	x	x
Cc1csc(C(C#N)C(=O)c2cc3ccccc3o2)n1 (stereo not given)	14	59*	1	54*	0	14	31	73*	86*	79*	46
CCc1ccccc1NC(=O)C1CCCN1S(=O)(=O)c1ccc(-c2ccc(=O)[nH]n2)s1 (stereo not given)	-11	-4	6	-7	-1	-11	x	x	x	x	x
COc1ccc2c(c1)CC/C(=C/c1ccco1)C2=O	-5	91*	14	83*	-17	-72	96*	97*	102*	92*	94*
Cc1ccc(S(=O)(=O)CCSc2ccc(C(F)(F)F)cn2)cc1	-2	-33	-9	-11	0	18	x	x	x	x	x
CCOc1ccc(-c2nnn(CC(=O)Nc3ccccc3OC)n2)cc1OCC	63*	-5	-8	7	3	28	-8	-2	-1	7	3
CCOc1ccc2nc(NC(=O)c3ccc(C)o3)sc2c1	98*	96*	61*	94*	-4	-428	3	95*	102*	91*	10
Cc1csc(NC(=O)c2cc3c(s2)-c2ccccc2OC3)n1	8	-9	6	-7	-83	-355	x	x	x	x	x
O=C1C=C(c2ccc(F)nc2)CCC1	4	5	-2	-9	1	17	x	x	x	x	x
Oc1ccc(Cl)cc1C1=NNC(c2cccs2)C1 (stereo not given)	-4	3	8	-4	4	-91	x	x	x	x	x
SMILES	SENP7 block	SENP6 inh	Platelet DG rel	SENP8 block-1	SENP1 inh	SENP8 block-2	SENP8 confirm	SENP6 confirm	SENP7 confirm	Casp3 SENP sel	SENP luc ctr
O=C(c1c[nH]c(C(=O)N2CCN(Cc3ccccc3)CC2)c1)C1CCCCC1	8	8	-2	-9	-1	7	x	x	x	x	x
COc1ccc2nc(-c3ccc(N)cc3)[nH]c2c1	83*	75*	29	54*	-2	i	68*	61*	91*	86*	74*
NC1=NC(=Nc2ccc(Br)cc2)c2ccccc21	3	5	-2	3	2	20	x	x	x	x	x
CCOC(=O)c1cn2nc(N3CCCCC3)ccc2n1	71*	72*	2	68*	1	-305	72*	72*	93*	89*	78*
O=C(c1ccc(N2CCCCC2)c([N+](=O)[O-])c1)N1CCOCC1	-1	2	1	-5	-1	34	x	x	x	x	x
CCOc1ccc(/C(C)=N\NC(=O)Cc2ccccc2)cc1	-5	96*	-1	7	-1	29	-2	-11	-6	-4	-8
CCCCCn1c2c(c(=N)c3ccccc31)CCC2	-1	0	70*	-9	0	-50	x	x	x	x	x
COc1ccc(S(=O)(=O)Nc2cc(SCC(=O)O)c(O)c3ccccc23)cc1	31	76*	3	51*	0	40	30	59*	13	10	16
CC(=O)N(/N=C1\Sc2ccccc2C1=O)c1ccccc1C	63*	87*	-4	90*	-7	-7	15	82*	36	5	8
Nc1nc2ccccc2n1C(=O)c1ccc(F)cc1	94*	93*	12	78*	0	6	60*	83*	97*	92*	38
O=C(NNC(=O)c1cc2ccccc2o1)c1ccc(F)cc1	5	8	x	-1	2	-58	x	x	x	x	x
CC(C)c1ccc(N=Cc2c(O)c3ccccc3oc2=O)cc1	91*	85*	4	63*	-21	-146	58*	60*	77*	42	31
